Test results taken from ChEMBL document CHEMBL3400013, “Synthesis and biological activity evaluation of hydrazone derivatives based on a Tröger's base skeleton” (Bioorg Med Chem, 2015).
pIC50: −log10 of the molar value. The source made the active and inactive calls. The calls are words filed in the database; no cut-off is given here.

Assays:
CEM-DNR = assay: Selectivity index, ratio of IC50 for human MRC5 cells to IC50 for human CEM-DNR cells; assay type: functional
Nucleic Acid [1] = assay: Binding affinity to DNA (unknown origin) assessed as DNA intercalation by UV-visible spectrophotometry in presence of Cu2+; assay type: nucleic-acid assay
Candida parapsilosis = assay: Antifungal activity against Candida parapsilosis up to 200 uM after 24 to 48 hrs by broth microdilution method; assay type: functional, organism-based
[2] = Cytostatic activity against human HCT116 cells after 72 hrs by MTT assay; assay type: functional, cell-based; conditions: HCT-116, 72 h
Outline: (§1)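 Cells were seeded at 25,000–30,000 per well and pre-incubated for 24 h at 37°C in 5% CO2. Four-fold compound dilutions were added in duplicate and incubated for 72 h. MTT was added for 1–4 h, and formazan was dissolved in 10% aq SDS (pH 5.5) overnight at 37°C. OD was read at 540 nm. IC50 came from dose-response curves, mean ± SD of eight independent experiments.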

BJ [3] = assay: Selectivity index, ratio of IC50 for human BJ cells to IC50 for human HCT116 cells; assay type: functional
HCT-116 [4] = assay: Selectivity index, ratio of IC50 for human MRC5 cells to IC50 for human p53-/- HCT116 cells; assay type: functional
Nucleic Acid [5] = assay: Binding affinity to DNA (unknown origin) assessed as DNA intercalation by UV-visible spectrophotometry in presence of Ni2+; assay type: nucleic-acid assay
CCRF-CEM [6] = assay: Cell cycle arrest in human CCRF-CEM cells assessed as accumulation at S phase at 5 times IC50 after 24 hrs by propidium iodide staining-based flow cytometry; assay type: functional
Outline: (§2)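 Cells were then fixed in 70% ethanol, washed in hypotonic citrate buffer, treated with RNase (50 µg/mL) and stained with propidium iodide. Flow cytometry used a 488 nm laser. Apoptosis was scored as the percentage of particles with propidium content below G0/G1.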

K562 [7] = assay: Selectivity index, ratio of IC50 for human MRC5 cells to IC50 for human K562 cells; assay type: functional
K562 [8] = assay: Cytostatic activity against human K562 cells after 72 hrs by MTT assay; assay type: functional, cell-based; conditions: K562, 72 h; outline: as §1
CCRF-CEM [9] = assay: Induction of apoptosis in human CCRF-CEM cells assessed as inhibition of RNA synthesis at 5 times IC50 after 24 hrs by propidium iodide/BrU staining by flow cytometry; assay type: functional; parameters: scale not given: the % may be the effect or the level left
Pichia kudriavzevii = assay: Antifungal activity against Candida crusei up to 200 uM after 24 to 48 hrs by broth microdilution method; assay type: functional, organism-based
[10] = Metal chelating activity of the compound assessed as formation of Ca2+ complex by UV-vis spectrometry; assay type: physicochemical
MRC5 [11] = assay: Selectivity index, ratio of IC50 for human MRC5 cells to IC50 for human K562-TAX cells; assay type: functional
CCRF-CEM [12] = assay: Induction of apoptosis in human CCRF-CEM cells assessed as mitotic cells at 5 times IC50 after 24 hrs by pH3Ser10+ labeling-based flow cytometry; assay type: functional
[13] = Metal chelating activity of the compound assessed as formation of Zn2+ complex by UV-vis spectrometry; assay type: physicochemical
HCT-116 [14] = assay: Selectivity index, ratio of IC50 for human MRC5 cells to IC50 for human HCT116 cells; assay type: functional
[15] = Cytostatic activity against human K562-TAX cells after 72 hrs by MTT assay; assay type: functional, cell-based; outline: as §1
[16] = Metal chelating activity of the compound assessed as formation of Cu2+ complex by UV-vis spectrometry; assay type: physicochemical
A549 [17] = assay: Selectivity index, ratio of IC50 for human BJ cells to IC50 for human A549 cells; assay type: functional
Nucleic Acid [18] = assay: Binding affinity to DNA (unknown origin) assessed as DNA intercalation by UV-visible spectrophotometry; assay type: nucleic-acid assay
Candida tropicalis = assay: Antifungal activity against Candida tropicalis up to 200 uM after 24 to 48 hrs by broth microdilution method; assay type: functional, organism-based
CCRF-CEM [19] = assay: Cell cycle arrest in human CCRF-CEM cells assessed as accumulation at S phase at IC50 after 24 hrs by propidium iodide staining-based flow cytometry; assay type: functional; outline: as §2
CCRF-CEM [20] = assay: Induction of apoptosis in human CCRF-CEM cells assessed as inhibition of DNA synthesis at IC50 after 24 hrs by propidium iodide/BrdU staining by flow cytometry; assay type: functional; parameters: scale not given: the % may be the effect or the level left
[21] = Metal chelating activity of the compound assessed as formation of Fe2+ complex by UV-vis spectrometry; assay type: physicochemical
Nucleic Acid [22] = assay: Binding affinity to DNA (unknown origin) assessed as DNA intercalation by UV-visible spectrophotometry in presence of Co2+; assay type: nucleic-acid assay
Staphylococcus aureus [23] = assay: Antimicrobial activity against Staphylococcus aureus CCM 3953 up to 200 uM after 24 to 48 hrs by broth microdilution method; assay type: functional, organism-based
CCRF-CEM [24] = assay: Induction of apoptosis in human CCRF-CEM cells assessed as apoptotic cells at IC50 after 24 hrs by propidium iodide staining-based flow cytometry; assay type: functional; outline: as §2
[25] = Metal chelating activity of the compound assessed as formation of Cr3+ complex by UV-vis spectrometry; assay type: physicochemical
[26] = Metal chelating activity of the compound assessed as formation of Mn2+ complex by UV-vis spectrometry; assay type: physicochemical
BJ [27] = assay: Selectivity index, ratio of IC50 for human BJ cells to IC50 for human p53-/- HCT116 cells; assay type: functional
[28] = tested on: Staphylococcus haemolyticus; assay: Antimicrobial activity against methicillin-resistant Staphylococcus haemolyticus A1/16568 up to 200 uM after 24 to 48 hrs by broth microdilution method; assay type: functional, organism-based
[29] = Metal chelating activity of the compound assessed as formation of Ni2+ complex by UV-vis spectrometry; assay type: physicochemical
CCRF-CEM [30] = assay: Cell cycle arrest in human CCRF-CEM cells assessed as accumulation at G0/G1 phase at 5 times IC50 after 24 hrs by propidium iodide staining-based flow cytometry; assay type: functional; outline: as §2
Enterococcus faecalis = assay: Antimicrobial activity against Enterococcus faecalis CCM 4224 up to 200 uM after 24 to 48 hrs by broth microdilution method; assay type: functional, organism-based
[31] = Cytostatic activity against human p53-/- HCT116 cells after 72 hrs by MTT assay; assay type: functional, cell-based; conditions: HCT-116, 72 h; outline: as §1
Nucleic Acid [32] = assay: Binding affinity to DNA (unknown origin) assessed as DNA intercalation by UV-visible spectrophotometry in presence of Zn2+; assay type: nucleic-acid assay
A549 [33] = assay: Selectivity index, ratio of IC50 for human MRC5 cells to IC50 for human A549 cells; assay type: functional
MRC5 [34] = assay: Cytostatic activity against human MRC5 cells after 72 hrs by MTT assay; assay type: ADME, cell-based; conditions: MRC5, 72 h; outline: as §1
Staphylococcus aureus [35] = assay: Antimicrobial activity against methicillin-resistant Staphylococcus aureus MRSA 4591 up to 200 uM after 24 to 48 hrs by broth microdilution method; assay type: functional, organism-based
[36] = Metal chelating activity of the compound assessed as formation of Fe3+ complex by UV-vis spectrometry; assay type: physicochemical
CCRF-CEM [37] = assay: Cell cycle arrest in human CCRF-CEM cells assessed as accumulation at G2/M phase at IC50 after 24 hrs by propidium iodide staining-based flow cytometry; assay type: functional; outline: as §2
Pseudomonas aeruginosa = assay: Antimicrobial activity against Pseudomonas aeruginosa CCM 395 up to 200 uM after 24 to 48 hrs by broth microdilution method; assay type: functional, organism-based
CCRF-CEM [38] = assay: Induction of apoptosis in human CCRF-CEM cells assessed as inhibition of DNA synthesis at 5 times IC50 after 24 hrs by propidium iodide/BrdU staining by flow cytometry; assay type: functional; parameters: scale not given: the % may be the effect or the level left

## O=C(N/N=C/c1ccccc1O)c1ccc2c3c(ccc2c1)N1Cc2c(ccc4cc(C(=O)N/N=C/c5ccccc5O)ccc24)N(C3)C1
CEM-DNR
  Ratio IC50: 0.1
Nucleic Acid [1]
  Activity: Active
Candida parapsilosis
  Activity: inactive
[2]
  pIC50: 6.41
BJ [3]
  Ratio IC50: 0.8
HCT-116 [4]
  Ratio IC50: 1.7
Nucleic Acid [5]
  Activity: Active
CCRF-CEM [6]
  Activity: 37.75%
K562 [7]
  Ratio IC50: 0.6
K562 [8]
  pIC50: 6.24
CCRF-CEM [9]
  Activity: 83.92%
Pichia kudriavzevii
  Activity: inactive
[10]
  Activity: Not Active
MRC5 [11]
  Ratio IC50: 0.4
CCRF-CEM [12]
  Activity: 0.01%
[13]
  Activity: Active
HCT-116 [14]
  Ratio IC50: 0.8
[15]
  pIC50: 6.08
[16]
  Activity: Active
A549 [17]
  Ratio IC50: 0.3
Nucleic Acid [18]
  Activity: inactive
Candida tropicalis
  Activity: inactive
CCRF-CEM [19]
  Activity: 50.31%
CCRF-CEM [20]
  Activity: 50.71%
[21]
  Activity: Not Active
Nucleic Acid [22]
  Activity: Active
Staphylococcus aureus [23]
  Activity: inactive
CCRF-CEM [24]
  Activity: 18.07%
[25]
  Activity: Not Active
[26]
  Activity: Not Active
BJ [27]
  Ratio IC50: 1.7
[28]
  Activity: inactive
[29]
  Activity: Active
CCRF-CEM [30]
  Activity: 43.33%
Enterococcus faecalis
  Activity: inactive
[31]
  pIC50: 6.72
Nucleic Acid [32]
  Activity: Active
A549 [33]
  Ratio IC50: 0.3
MRC5 [34]
  pIC50: 6.41
Staphylococcus aureus [35]
  Activity: inactive
[36]
  Activity: Active
CCRF-CEM [37]
  Activity: 19.09%
Pseudomonas aeruginosa
  Activity: inactive
CCRF-CEM [38]
  Activity: 5.94%

## Cc1ccc(O)c(/C=N/NC(=O)c2ccc3c4c(ccc3c2)N2Cc3c(ccc5cc(C(=O)N/N=C/c6cc(C)ccc6O)ccc35)N(C4)C2)c1
CEM-DNR
  Ratio IC50: 0.1
Nucleic Acid [1]
  Activity: Active
Candida parapsilosis
  Activity: inactive
[2]
  pIC50: 6.21
BJ [3]
  Ratio IC50: 0.8
HCT-116 [4]
  Ratio IC50: 1.1
Nucleic Acid [5]
  Activity: Active
CCRF-CEM [6]
  Activity: 46.78%
K562 [7]
  Ratio IC50: 0.5
K562 [8]
  pIC50: 6.05
CCRF-CEM [9]
  Activity: 26.44%
Pichia kudriavzevii
  Activity: inactive
[10]
  Activity: Not Active
MRC5 [11]
  Ratio IC50: 0.4
CCRF-CEM [12]
  Activity: 0.22%
[13]
  Activity: Active
HCT-116 [14]
  Ratio IC50: 0.8
[15]
  pIC50: 5.94
[16]
  Activity: Active
A549 [17]
  Ratio IC50: 0.9
Nucleic Acid [18]
  Activity: inactive
Candida tropicalis
  Activity: inactive
CCRF-CEM [19]
  Activity: 44.83%
CCRF-CEM [20]
  Activity: 38.67%
[21]
  Activity: Not Active
Nucleic Acid [22]
  Activity: Active
Staphylococcus aureus [23]
  Activity: inactive
CCRF-CEM [24]
  Activity: 14.09%
[25]
  Activity: Not Active
[26]
  Activity: Not Active
BJ [27]
  Ratio IC50: 1.1
[28]
  Activity: inactive
[29]
  Activity: Active
CCRF-CEM [30]
  Activity: 38.43%
Enterococcus faecalis
  Activity: inactive
[31]
  pIC50: 6.35
Nucleic Acid [32]
  Activity: Active
A549 [33]
  Ratio IC50: 0.9
MRC5 [34]
  pIC50: 6.57
Staphylococcus aureus [35]
  Activity: inactive
[36]
  Activity: Active
CCRF-CEM [37]
  Activity: 14.65%
Pseudomonas aeruginosa
  Activity: inactive
CCRF-CEM [38]
  Activity: 5.17%
